The record followed here is ChEMBL document CHEMBL1128261, “Synthesis and biological activity of thiazolylindolequinones, analogues of the natural product BE 10988” (J Med Chem, 1995).

In experiment [1] the test system is V79. As to the kind of experiment: The IC50 value was measured on V79 cells in the presence of air using MTT assay. Type of experiment: functional, cell-based. Conditions: Cricetulus griseus. The essentials:
(§1)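 V79 Chinese hamster cells were exposed to drug under aerobic (air) or hypoxic (N2) conditions. After the drug was removed, cells proliferated for 3 days before MTT assay. IC50 is the concentration killing 50% of cells under the initial treatment condition.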
In general terms: Tetrazolium dyes change colour on reduction, which living cells bring about.

A further experiment has as its system SK-BR-3. As to the kind of experiment: The IC50 value was measured on human breast cancer cell line SK-BR-3. Type of experiment: functional, cell-based. The essentials:
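SKBr3 breast cancer cells were seeded at 10^4 cells/well for exponential growth over 4 days. Graded compound concentrations were added 2 h after plating (4 wells per concentration), with continuous exposure for 4 days and MTT growth readout. Each experiment was done at least twice, and IC50 was derived from the cumulative data.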

Experiment [2] relates to V79. The experiment is described as follows: The IC50 value was measured on V79 cells in the presence of nitrogen using MTT assay. Type of experiment: functional, cell-based. To be noted: Cricetulus griseus. The essentials:
as §1

A short description of experiment [3]: Ratio of IC50 against V79 cells in the presence of air to that of nitrogen. Type of experiment: functional.

pIC50: −log10 of the molar value.

In general, pIC50 refers to the negative decadic logarithm of the IC50, by convention in mol/L.

`CCOC(=O)c1csc(-c2cn(C)c3c2C(=O)C(OC)=CC3=O)n1`: the values for the pIC50 in the experiment with V79 [1], in the experiment with SK-BR-3 and in the experiment with V79 [2] were 3.37, 4.56 and 3.46, respectively. For the same molecule, the Ratio in experiment [3] is reported as 1.2.

With `Cn1cc(-c2nc(C(N)=O)cs2)c2c1C(=O)C=C(N)C2=O`, the negative logarithm of the IC50 (pIC50) is 5.21 in the experiment on V79 [1], 5.06 in the experiment with SK-BR-3 and 5.29 with V79 [2]. Further, in experiment [3], the Ratio turned out to be 1.2.

On to `Cc1csc(-c2cn(C)c3c2C(=O)C(=N)C=C3O)n1`, for which the pIC50 in the experiment with V79 [1] is 4.99; in the experiment with SK-BR-3 it was 6.14; in the experiment on V79 [2] it was 5.22. Further, the Ratio in experiment [3] amounted to 1.7.

As to `O=C1c2c(O)ccc(O)c2C(=O)c2c(NCCNCCO)ccc(NCCNCCO)c21` [MITOXANTRONE], the negative logarithm of the IC50 (pIC50) in the experiment on SK-BR-3 is 7.80.

As to `CCOC(=O)c1coc(-c2cn(C)c3c2C(=O)C(OC)=CC3=O)n1`, the pIC50 in the experiment on V79 [1] is 4.29; in the experiment on SK-BR-3 it was 5.32; in the experiment with V79 [2], 4.34. The Ratio in experiment [3] was 1.1.

Consider `Cn1cc(-c2csc(C(N)=O)n2)c2c1C(=O)C=C(N)C2=O`, for which the pIC50 was 5.26 with V79 [1], 5.39 with SK-BR-3 and 5.39 in the experiment on V79 [2]. Also, in experiment [3], the Ratio worked out at 1.3.

As for `COC1=CC(=O)c2c(c(-c3nc(C)cs3)cn2C)C1=O`, the results for the negative logarithm of the IC50 (pIC50) in the experiment on V79 [1], with SK-BR-3 and with V79 [2] were 4.14, 5.85 and 4.32, respectively. The Ratio in experiment [3] was determined as 1.5.

For `CCOC(=O)c1nc(-c2cn(C)c3c2C(=O)C(OC)=CC3=O)cs1`, the pIC50 in the experiment on V79 [1] is 4.41; in the experiment on SK-BR-3 it was 4.77; with V79 [2], 4.22. In experiment [3], the Ratio amounted to 0.64.
